# Unmarked numbers belong to inactive results. Records with an inconclusive call do not appear. The source made the active and inactive calls.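 Rule for the calls, unless noted: active = viability increase at or above a cutoff of the median across tested compounds plus 3 SD (cut at about 8.5% in these data, passing the limit was not always enough); inconclusive = some gains above the cutoff, reason not given; inactive = the rest.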
# Legend:
# [1] = OD615 S. cerevisiae growth inhibition, permissive medium, pilot counter-assay, permissive growth control for S. cerevisiae lifespan shortening project (AID 705;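 active = growth inhibition above 25% in both replicates, a cutoff set 3 SD above the mean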); details: OD615, 24 h, at 10 µM, active compounds read high
# Method in brief: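 Material: engineered DeaD yeast; Compound: one dose 10 µM, DMSO 0.25% final; Detection: absorbance (optical density) at 615 nm; Buffer or medium: permissive raffinose/galactose medium; Timing: 24 h exposure, 30 °C.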
# [2] = Restrictive medium S. cerevisiae growth inhibition, OD615, pilot screen of yeast lifespan reduction project, restrictive growth control (AID 706;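 active = growth inhibition above a set limit, 3 SD over mean compound inhibition, in both replicates, cut at about 43% in these data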;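 note: modified DeaD lifespan yeast strain shifted to restrictive glucose medium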); details: OD615, 48 h, at 10 µM, active compounds read high
# Method in brief: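 Buffer or medium: restrictive glucose medium (CSMM-D); test system: modified S. cerevisiae; doses: single dose of 10 µM compound final, 0.25% DMSO; schedule: 48 h compound exposure at 30 °C; detection: absorbance (optical density) measured at 615 nm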
# [3] = viability gain of MRP-1-high H69AR cells under doxorubicin, pilot screen, MRP-1 activator project, CellTiter-Glo, duplicate (AID 807); details: H69AR viability with doxorubicin, CellTiter-Glo luminescence; at 10 µM; active compounds read high;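 note: compound pretreatment 18-22 h then 72 h combined with doxorubicin; 0% = doxorubicin alone and 100% = vehicle without doxorubicin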
# [4] = growth suppression of beta-catenin knockout HCT116, pilot screen, human colon tumor cells (AID 823;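 active = cell viability at or below a set limit in both duplicate runs, the limit being the all-compound median minus 4 SD, cut at about 23% in these data, passing the limit was not always enough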;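 note: 0% = wells killed by 20 µM Hyamine and 100% = untreated DMSO cell wells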); details: CellTiter-Glo, 60 h, at 10 µM, active compounds read low
# [5] = growth suppression of PTEN-deleted HCT116, pilot screen, cell-based, HCT116 clonal line, CellTiter-Glo (AID 824;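 active = viability at or below 27.92% in each of two runs, the all-compound median minus 4 SD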;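 note: 0% = 20 µM Hyamine control and 100% = vehicle cell control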); details: 60 h, at 10 µM, active compounds read low
# [6] = inhibitors of the yeast RAM network, pilot screen, dse1pr::URA3 reporter, 5-FOA selection (AID 869;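 active = inhibition over a set limit, the all-compound mean plus 3 SD, in both replicate runs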;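 note: 0% = DMSO wells with no growth and 100% = 10 µM 1-NA-PP1 with full growth; RAM network block rescues cells from 5-FOA so hits raise OD615 growth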); details: S. cerevisiae dse1pr::URA3 5-FOA growth, OD615, 2 d; at 10 µM; active compounds read high; strain carries analog-sensitive mutant Cbk1 kinase
# [7] = RAM signaling pathway blockade in yeast – S. cerevisiae, Pdr1DBD-CYC8 efflux-inhibited sensitized strain, primary screen (AID 1298;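 active = RAM network inhibition above 8.4% in each of two replicates, 3 SD over the compound average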;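 note: 0% = DMSO untreated cells without growth and 100% = 10 µM 1-NA-PP1 full growth; higher means more yeast growth rescued from 5-FOA killing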); details: S. cerevisiae cbk1-as DSE1-URA3 strain, 5-FOA growth OD615, 2 d; at 50 µM; active compounds read high
Compound,growth inhibition [1],growth inhibition [2],viability increase [3],viability [4],viability [5],inhibition [6],RAM network inhibition [7]
O=C(CCCOc1ccccc1)n1nnc2ccccc21,-10.8%,-9.88%,-1.21%,98.9%,100%,0.75%,0.05%
O=C(Cn1c(=O)sc2ccccc21)Nc1ccccc1C(=O)O,-3.71%,0.435%,1.36%,102%,96.7%,3.53%,2.02%
CC(C)C(NC(=O)C12CC3CC(CC(C3)C1)C2)C(=O)NC1=NCCS1 (centres undefined),-6.21%,7.3%,-3.97%,88%,89.2%,2.41%,4.34%
CCOc1ccc(CC(=O)NCc2cn3c(C)csc3n2)cc1,-5.88%,12.6%,-0.15%,97.4%,102%,1.14%,6.38%
O=C(O)c1ccc(N2CCCCCC2)c(N2C(=O)c3ccccc3C2=O)c1,-18%,4.7%,-0.78%,108%,98.2%,0.945%,3.42%
N#CCn1c(C2CCCCC2)nc2ccccc2c1=O,-27%,-22.9%,-4.23%,90.2%,84.5%,0.79%,3.71%
Cc1cc(F)ccc1S(=O)(=O)Nc1c(C)n(C)n(-c2ccccc2)c1=O,1.71%,0.315%,-1.59%,114%,93.7%,0.205%,2.26%
O=C(Cn1cc2c(n1)CCCC2)NCCCN1CCN(c2ccccc2F)CC1,-16.9%,-6.56%,-3.08%,89.5%,89%,0.665%,5.8%
CCCCCc1nnc(NC(=O)OCCC)s1,-1%,14.7%,-3.57%,97.8%,91.2%,0.63%,-0.93%
N#CCCN(CCC#N)C(=O)c1ccc(Cl)cc1,-2.15%,-11.1%,-1.59%,92.7%,93.2%,1.3%,3.78%
CC1(C)Cc2ccccc2-c2nc(NCCCO)n(-c3ccccc3)c(=O)c21,-18.3%,-18.9%,-0.84%,97.7%,91.3%,1.07%,5.29%
COc1ccccc1C1C=C(c2ccccc2)Nc2nnnn21 (centres undefined),-4.73%,4.88%,-0.25%,72.2%,83.7%,0.05%,5.5%
CCSC1=N/C(=C\c2ccc(C(=O)O)cc2)C(=O)S1,-3.9%,-3.52%,-2.03%,95.4%,100%,1.83%,8.27%
O=C1CCCCCN1CP(=O)(O)CCc1ccccc1,-5.01%,-0.455%,-0.2%,100%,104%,1.19%,0.42%
Cc1ccccc1CSc1nnc(Cn2c(=O)sc3ccccc32)n1C,-9.17%,11.4%,1.46%,95.6%,98.5%,1.81%,6.66%
COc1ccc(OC)c(Nc2cc(C)nc3nc(C)nn23)c1,0.505%,-0.375%,-5.35%,65.5%,57.4%,1.67%,5.24%
O=C(c1ccccc1S(=O)(=O)NCc1ccccc1)N1CCCC1,-12%,-20.3%,-0.09%,110%,98%,1.66%,3.93%
Cc1cc(C(C)(C)C)oc1C(=O)Nc1ccc(CC(=O)O)cc1,-5.71%,6.31%,1.52%,100%,98.9%,1.31%,3.99%
Cc1ccc2c(c1)c1c(n2CC(O)Cn2c(C)nc3ccccc32)C(=O)CCC1 (centres undefined),-7.12%,-1.9%,-0.7%,59.2%,62.2%,2.33%,7.19%
C=CCOC(=O)c1[nH]c2c(c1C)C(=O)CC(c1cc(OC)c(OC)c(OC)c1)C2 (centres undefined),1.75%,6.24%,-0.05%,53.4%,66.7%,3.67%,5.97%
CCc1ccc(C2CC(c3ccc(F)cc3)Nc3nc(N)nn32)cc1 (centres undefined),-4.34%,9.52%,-0.06%,103%,95.4%,-0.41%,7.69%
O=C(NCc1ccccn1)c1nnc(Cc2ccc(Cl)cc2)o1,-1.48%,2.66%,1.55%,108%,103%,0.515%,-1.46%
Cn1nnnc1SCC(=O)c1cccs1,-23.8%,-13%,-2.93%,93%,90.9%,1.24%,1.92%
Cc1cccn2cc(-c3ccc(S(=O)(=O)N4CCOCC4)cc3)nc12,-12.6%,-19.7%,-1.3%,83.5%,91%,1.75%,2.29%

Compound,growth inhibition [1],growth inhibition [2],viability increase [3],viability [4],viability [5],inhibition [6],RAM network inhibition [7]
COC(=O)c1ccc(CSc2nc3c(c(=O)n2-c2ccc(Br)cc2)SCC3)o1,-15.5%,-19.8%,-3.79%,80.9%,76%,1.67%,7.53%
CCCCCn1c(NCc2ccco2)nc2ccccc21,0.22%,1.09%,-5.56%,84.9%,72.9%,1.6%,1.9%
Cn1c(=O)oc2cc(S(=O)(=O)NCc3ccco3)ccc21,2.12%,5.31%,-4.38%,101%,93.8%,1.41%,3.2%
COCCN1C(=O)c2oc3ccccc3c(=O)c2C1c1ccc(C(=O)OC)cc1 (centres undefined),-1.7%,5.81%,-1.14%,94.3%,89.1%,0.775%,2.37%
Cc1ccc2oc(=O)c3cnn(CC(=O)NC4CCN(Cc5ccccc5)CC4)c3c2c1,-4.11%,0.24%,-3.78%,88.3%,92%,1.77%,0.57%
Cc1nn(Cc2ccc(Cl)c(Cl)c2)c(C)c1NC(=O)c1cc(C2CC2)on1,-10.7%,1.77%,1.41%,79%,84.7%,0.125%,2.79%
Cn1c(C(=O)N2CCN(Cc3ccc4c(c3)OCO4)CC2)cc2c(=O)n(C)c3ccccc3c21,-1.14%,0.725%,-1.54%,67.9%,71.9%,3.29%,0.67%
CC1CC(C)CN(C(=O)CSc2nnc(-c3ccc(Cl)s3)o2)C1 (centres undefined),-4.71%,-6.08%,2.04%,96.5%,92.4%,0.75%,2.52%
O=C(CSCC(=O)NC1CC1)Nc1ccccc1,-0.675%,-11.9%,-1.13%,98.2%,98.7%,0.03%,-0.72%
COc1ccc2c(c1)[nH]c1c(N3CCN(Cc4ccc5c(c4)OCO5)CC3)ncnc12,-15.7%,-18.4%,-5.9%,11.9% (active),23.1% (active),2.08%,5.66%
CCC(SCC(=O)OC)C(=O)Nc1nnc(C(C)C)s1 (centres undefined),1.46%,8.39%,-1.27%,98.8%,98.1%,2.43%,2.05%
COc1ccc(CCNc2oc(-c3ccc(C)cc3)nc2C#N)cc1OC,-10.8%,-13.3%,-0.33%,95.8%,104%,0.67%,-0.47%
COC(=O)C(Cc1ccccc1)NC(=O)CSc1nc(C)cc(=O)[nH]1 (centres undefined),-8.37%,-4.86%,-2.4%,101%,91.7%,1.4%,-0.21%
CCOC(=O)CN1CC23C=CC(O2)C(C(=O)NCc2ccc(C)cc2)C3C1=O (centres undefined),-6.12%,-3.33%,-0.1%,99.5%,109%,1.29%,1.3%
COc1ccc(C(C(=O)NC2CCCC2)N2CCc3ccccc32)cc1 (centres undefined),-12.6%,-11.4%,-3.02%,92.8%,87.9%,1.26%,1.52%
CC(C)(Oc1ccc(-c2ccco2)cc1)C(=O)O,-0.405%,0.705%,-0.38%,97.8%,96.8%,0.31%,1.07%
O=C(NCCn1ccc2ccccc21)c1ccc(S(=O)(=O)N2CCOCC2)cc1,3.54%,-8.71%,-2.92%,101%,96.7%,0.33%,6.66%
CCc1cc2c(=O)c(-c3nc4ccccc4n3C)c(C(C)C)oc2c(CN2CCN(C)CC2)c1O,-3.21%,8.45%,-0.59%,69.4%,82.8%,1.74%,1.64%
Cc1cc(C)n2nc(S(=O)(=O)NC3CCCCC3)nc2n1,-7.41%,-7.9%,-0.66%,103%,98.5%,1.06%,-0.89%
CCCSC1=C(C#N)C(c2ccc(Cl)cc2Cl)CC(=O)N1 (centres undefined),3.83%,24%,-1.42%,83.5%,79.4%,1.54%,3.58%
Cc1cc(NC(=O)CC(CN(C)S(=O)(=O)c2ccccc2)c2ccccc2)no1 (centres undefined),-7.79%,-20.5%,-4.04%,89.7%,81.3%,1.59%,3.14%
O=C1c2oc3ccc(F)cc3c(=O)c2C(c2cccc(O)c2)N1CCCN1CCOCC1 (centres undefined),-6.24%,-8.16%,0.39%,99%,96.2%,0.63%,0.27%
COc1ccc(-c2cc(C(F)F)n3ncc(C(=O)N4CCN(C(=O)c5ccco5)CC4)c3n2)cc1,-2.55%,-0.9%,-5.07%,74.5%,72.6%,0.475%,10.2%
